In ChEMBL document CHEMBL1125843, “Electron-deficient isoalloxazines: model systems for disulfide prodrug formation” (J Med Chem, 1991):

Experiments:
Format in all cases: ADME
[1] = […] rate constant (10e7kAH) required for the formation of m-nitrothiophenol disulfide.
Summary of the method: (§1)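 Isoalloxazine-catalyzed oxidation of m-nitrothiophenol to its disulfide was quantified by HPLC in phosphate buffer (0.08-0.4 M, pH 7-9) with ionic strength held at 0.4 M (KCl). Isoalloxazine stocks in dry methanol/dichloromethane were diluted into aqueous-methanolic reactions. At fixed pH, k_obs/[mNTP] was plotted against buffer base fraction. The slopes were then plotted against [AH]/[A−] to give k_AH (slope) and k_A− (intercept). Values are the mean of two determinations.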

[2] = Spontaneous rate constant (10e6 ko) required for the formation of m-nitrothiophenol disulfide.; summary of the method: as §1
[3] = General acid and general base rate constant (10e4kA-) required for the formation of m-nitrothiophenol disulfide.; summary of the method: as §1

Row | Compound | kAH [1] | k'o [2] | kA- [3]
1 | O=c1nc2n(-c3ccccc3)c3ccccc3nc-2c(=O)n1CCCCCCCCS | 6.8 M⁻¹ s⁻¹ | 3 M⁻¹ s⁻¹ | 0.1 M⁻¹ s⁻¹
2 | Cn1c2nc(=O)n(CCCCCCCCS)c(=O)c-2nc2ccc(C#N)cc21 | 131.7 M⁻¹ s⁻¹ | 4.6 M⁻¹ s⁻¹ | 2.3 M⁻¹ s⁻¹
